Source: ChEMBL document CHEMBL3352343, “Structure-activity relationships of oxysterol-derived pharmacological chaperones for Niemann-Pick type C1 protein” (Bioorg Med Chem Lett, 2014)

Tested on: T1, NPC1-like intracellular cholesterol transporter 1 (Homo sapiens), Q9UHC9 [I1061T]
T1 sequence (whole entry): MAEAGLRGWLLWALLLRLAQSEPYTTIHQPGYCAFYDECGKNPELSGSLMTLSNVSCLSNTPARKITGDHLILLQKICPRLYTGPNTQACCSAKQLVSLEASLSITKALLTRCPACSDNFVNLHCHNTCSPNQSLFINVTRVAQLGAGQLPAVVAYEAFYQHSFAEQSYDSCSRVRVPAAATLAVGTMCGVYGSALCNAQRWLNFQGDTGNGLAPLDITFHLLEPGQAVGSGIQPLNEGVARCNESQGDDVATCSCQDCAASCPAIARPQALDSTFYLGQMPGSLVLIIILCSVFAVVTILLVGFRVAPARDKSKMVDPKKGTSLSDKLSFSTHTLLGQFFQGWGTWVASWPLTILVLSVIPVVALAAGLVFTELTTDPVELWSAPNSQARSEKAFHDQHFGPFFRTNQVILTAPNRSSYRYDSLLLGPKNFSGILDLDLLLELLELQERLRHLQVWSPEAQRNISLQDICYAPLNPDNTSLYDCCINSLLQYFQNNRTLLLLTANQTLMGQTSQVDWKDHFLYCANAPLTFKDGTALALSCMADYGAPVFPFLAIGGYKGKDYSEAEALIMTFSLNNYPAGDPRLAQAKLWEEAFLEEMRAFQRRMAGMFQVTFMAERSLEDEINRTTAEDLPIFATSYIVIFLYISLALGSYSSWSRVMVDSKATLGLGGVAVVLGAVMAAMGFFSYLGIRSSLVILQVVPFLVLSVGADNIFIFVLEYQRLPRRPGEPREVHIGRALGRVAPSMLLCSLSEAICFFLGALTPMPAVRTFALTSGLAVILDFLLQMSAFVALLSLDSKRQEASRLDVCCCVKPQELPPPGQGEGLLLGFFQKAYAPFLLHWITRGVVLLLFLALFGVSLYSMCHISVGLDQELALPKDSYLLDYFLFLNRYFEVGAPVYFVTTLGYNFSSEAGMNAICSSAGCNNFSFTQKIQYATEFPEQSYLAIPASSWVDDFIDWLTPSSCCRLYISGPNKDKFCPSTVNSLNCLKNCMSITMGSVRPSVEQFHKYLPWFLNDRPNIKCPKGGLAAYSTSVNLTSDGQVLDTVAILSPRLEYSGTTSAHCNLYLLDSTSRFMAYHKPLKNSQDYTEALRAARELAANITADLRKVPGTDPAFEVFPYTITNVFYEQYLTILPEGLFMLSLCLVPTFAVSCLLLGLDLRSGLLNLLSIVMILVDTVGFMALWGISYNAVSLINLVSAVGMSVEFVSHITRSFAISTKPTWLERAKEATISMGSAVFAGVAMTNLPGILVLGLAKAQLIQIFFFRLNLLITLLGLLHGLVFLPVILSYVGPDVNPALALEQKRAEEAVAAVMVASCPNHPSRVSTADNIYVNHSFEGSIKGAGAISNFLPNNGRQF
Experiment: Binding affinity to FLAG/tGFP-tagged NPC1 I1061T mutant (unknown origin) expressed in HEK293 cells assessed as localization after 24 hrs by fluorescence microscopy
Type: cell-based
How it was run: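 HEK293 cells stably expressing NPC1 I1061T-tGFP were exposed to compound for 24 h, fixed, and nuclei stained with Hoechst 33342. In the images, each cell was scored by tGFP pattern: ER 0, mixed ER+vesicle 0.5, vesicular 1. Scores were averaged to give the vesicular-localization percentage, and EC50 was taken from concentration-response. Data are mean ± standard deviation of three independent experiments.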

`C[C@H](CCCC(C)(C)O)[C@H]1CC[C@H]2[C@@H]3CC=C4C[C@@H](O)CC[C@]4(C)[C@H]3CC[C@]12C` was tested, and the Activity was “Dose-dependent effect”.
